The source made the active and inactive calls. The rule behind the calls is not given here.
Tests used:
Bacillus subtilis [1] = experiment: Antimicrobial activity against Bacillus subtilis LMA0011 at 25 ug/8 mm disk after 18 hrs by paper disk method; format: functional
Outline: (§1)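 Disk diffusion: 25 or 50 µg sample in acetone (20 µL) on air-dried 8 mm paper disk, placed on agar seeded with organism; plates held overnight at 4 °C for diffusion, then 37 °C for 18 h. Read-out: diameter of clear inhibition zone; triplicate.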

Bacillus subtilis [2] = experiment: Antimicrobial activity against Bacillus subtilis LMA0011 at 50 ug/8 mm disk after 18 hrs by paper disk method; format: functional; outline: as §1
Staphylococcus aureus [3] = experiment: Antimicrobial activity against Staphylococcus aureus AHU1142 at 25 ug/8 mm disk after 18 hrs by paper disk method; format: functional; outline: as §1
Staphylococcus aureus [4] = experiment: Antimicrobial activity against Staphylococcus aureus AHU1142 at 50 ug/8 mm disk after 18 hrs by paper disk method; format: functional; outline: as §1
Escherichia coli [5] = experiment: Antimicrobial activity against Escherichia coli AHU1714 at 25 ug/8 mm disk after 18 hrs by paper disk method; format: functional; outline: as §1
Escherichia coli [6] = experiment: Antimicrobial activity against Escherichia coli AHU1714 at 50 ug/8 mm disk after 18 hrs by paper disk method; format: functional; outline: as §1
Pseudomonas fluorescens [7] = experiment: Antimicrobial activity against Pseudomonas fluorescens AHU1719 at 25 ug/8 mm disk after 18 hrs by paper disk method; format: functional; outline: as §1
Pseudomonas fluorescens [8] = experiment: Antimicrobial activity against Pseudomonas fluorescens AHU1719 at 50 ug/8 mm disk after 18 hrs by paper disk method; format: functional; outline: as §1
Cladosporium herbarum = experiment: Antifungal activity against Cladosporium herbarum AHU9262 after 3 days by TLC plate assay; format: functional, organism-based
Outline: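 TLC bioautography: EtOAc extract of culture filtrate (equivalent to 0.25 mL medium) developed in CHCl3–MeOH 25:1, sprayed with C. herbarum spore suspension, incubated 25 °C under humid conditions for 3 days; inhibitory zones matched to UV 254 nm spots.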

Bacillus subtilis [9] = experiment: Antimicrobial activity against Bacillus subtilis LMA0011 at 12.5 ug/8 mm disk after 18 hrs by paper disk method; format: functional
Outline: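 Positive-control disk diffusion: pentachlorophenol 12.5 µg on 8 mm paper disk on seeded agar; overnight at 4 °C, then 37 °C for 18 h; clear inhibition-zone diameter measured; triplicate.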

Row | Compound | inhibition zone (IZ) (Bacillus subtilis [1]) [mm] | inhibition zone (IZ) (Bacillus subtilis [2]) [mm] | inhibition zone (IZ) (Staphylococcus aureus [3]) [mm] | inhibition zone (IZ) (Staphylococcus aureus [4]) [mm] | inhibition zone (IZ) (Escherichia coli [5]) [mm] | inhibition zone (IZ) (Escherichia coli [6]) [mm] | inhibition zone (IZ) (Pseudomonas fluorescens [7]) [mm] | inhibition zone (IZ) (Pseudomonas fluorescens [8]) [mm] | Activity (Cladosporium herbarum) | inhibition zone (IZ) (Bacillus subtilis [9]) [mm]
1 | Cc1cc2c(cc1O)[C@@]1(C)CC[C@@](O)(O2)C1(C)C [ENOKIPODIN A] | 28 | 32.6 | 19.2 | 25.2 | 0 | 0 | 0 | 0 | Active | 
2 | CC1=CC(=O)C([C@@]2(C)CCC(=O)C2(C)C)=CC1=O [ENOKIPODIN B] | 17 | 21 | 0 | 14 | 0 | 0 |  |  | Active | 
3 | Cc1cc2c(cc1O)[C@@]1(C)[C@H](O)C[C@@](O)(O2)C1(C)C [ENOKIPODIN C] | 20 | 26 | 18 | 21.2 | 0 | 0 | 0 | 0 | Active | 
4 | CC1=CC(=O)C([C@@]2(C)[C@H](O)CC(=O)C2(C)C)=CC1=O [ENOKIPODIN D] | 11 | 16 | 0 | 11.6 | 0 | 0 |  |  | Active | 
5 | Oc1c(Cl)c(Cl)c(Cl)c(Cl)c1Cl [PENTACHLOROPHENOL] | 31 |  |  |  |  |  |  |  |  | 26.6

— ChEMBL document CHEMBL1155725, “Antimicrobial cuparene-type sesquiterpenes, enokipodins C and D, from a mycelial culture of Flammulina velutipes” (2001)
